Measured values: ChEMBL document CHEMBL3259818, “Tomensides A-D, new antiproliferative phenylpropanoid sucrose esters from Prunus tomentosa leaves” (Bioorg Med Chem Lett, 2014)

Experiments:
Format in all cases: functional, cell-based
HT-29 = test: Cytotoxicity against human HT-29 cells after 2 days by MTT assay; conditions: HT-29, 48 h
Method in brief: (§1)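 Cells grown in RPMI-1640 and seeded in 96-well plates for 4 h before sample addition. Test samples were tested at four concentrations, with 37 °C incubation for 2 days. MTT solution (5 mg/mL) was then added for a further 4 h. Formazan was dissolved in 10% SDS in 0.01 M HCl and absorbance read at 550 nm. IC50 determined; 5-fluorouracil served as positive control.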

MCF7 = test: Cytotoxicity against human MCF7 cells after 2 days by MTT assay; conditions: MCF7, 48 h; method in brief: as §1
A549 = test: Cytotoxicity against human A549 cells after 2 days by MTT assay; conditions: A549, 48 h; method in brief: as §1
HeLa = test: Cytotoxicity against human HeLa cells after 2 days by MTT assay; conditions: 48 h; method in brief: as §1

Row | Structure (SMILES) | IC50 (HT-29) [µM] | IC50 (MCF7) [µM] | IC50 (A549) [µM] | IC50 (HeLa) [µM]
1 | CC(=O)OC[C@H]1O[C@H](O[C@]2(CO)O[C@H](CO)[C@@H](O)[C@@H]2OC(=O)/C=C/c2ccc(O)cc2)[C@H](O)[C@@H](OC(C)=O)[C@@H]1OC(C)=O | 2.78 | 2.93 | 1.47 | 3.8
2 | CC(=O)OC[C@H]1O[C@H](O[C@]2(COC(C)=O)O[C@H](CO)[C@@H](O)[C@@H]2OC(=O)/C=C/c2ccc(O)cc2)[C@H](OC(C)=O)[C@@H](O)[C@@H]1O | 3.96 | 3.44 | 3.2 | 2.49
3 | CC(=O)OC[C@H]1O[C@H](O[C@]2(COC(C)=O)O[C@H](CO)[C@@H](O)[C@@H]2OC(=O)/C=C/c2ccc(O)cc2)[C@H](O)[C@@H](O)[C@@H]1OC(C)=O | 1.48 | 1.22 | 0.49 | 0.97
4 | CC(=O)OC[C@H]1O[C@H](O[C@]2(COC(C)=O)O[C@H](CO)[C@@H](OC(C)=O)[C@@H]2OC(=O)/C=C/c2ccc(O)cc2)[C@H](O)[C@@H](O)[C@@H]1O | 0.18 | 0.62 | 0.29 | 0.11
5 | CC(=O)OC[C@H]1O[C@H](O[C@]2(CO)O[C@H](CO)[C@@H](O)[C@@H]2OC(=O)/C=C/c2ccc(O)cc2)[C@H](OC(C)=O)[C@@H](OC(C)=O)[C@@H]1O | 2.45 | 0.98 | 1.12 | 4.32
6 | CC(=O)OC[C@H]1O[C@H](O[C@]2(COC(C)=O)O[C@H](CO)[C@@H](O)[C@@H]2OC(=O)/C=C/c2ccc(O)cc2)[C@H](O)[C@@H](OC(C)=O)[C@@H]1O | 2.1 | 1.44 | 2.56 | 1.33
7 | O=c1[nH]cc(F)c(=O)[nH]1 [FLUOROURACIL] | 17.2 | – | – | –
8 | COc1cc(/C=C/C(=O)O[C@H]2[C@H](O)[C@@H](CO)O[C@@]2(COC(C)=O)O[C@H]2O[C@H](COC(C)=O)[C@@H](O)[C@H](O)[C@H]2OC(C)=O)ccc1O | 0.46 | 0.77 | 0.45 | 1.09
